Assay outcomes as filed in PubChem.
T cell modulator – T cell immune modulation candidate | AID 2052 | 330,000 compounds, 0.068% hits | 2C CD8+ T cell-vesicle binding, flow cytometry; hits give low values | response (vesicle binding), % at 7 µM;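 active = response, share of CD8 T cells binding vesicles, and their 90th percentile fluorescence all below set limits, cut at about 80% in these data, passing the limit was not always enough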;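 note: values below 100% mean blocked vesicle binding to the CD8+ T cells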
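Test system: purified 2C TCR transgenic mouse naive CD8+ T cells. Probe or stimulus: QL9-peptide-loaded Drosophila micro-vesicles bearing Ld, ICAM-1 and B7-1. Incubation: binding step 1.5 h, 37 °C, antibody labelling 20 min, ice. Measured by: flow cytometry of vesicle-bound cells.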
PKA-R2B activ – activates the human PKA-R2B holoenzyme complex | activation, % at 11.4 µM | 340,000 compounds, 0.079% hits | AID 504700 | PKA-R2B holoenzyme dissociation, Cy5-IP20 fluorescence polarization; R2B truncated from residue 108, S112A mutant; 0% DMSO only, 100% 113 µM cGMP;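 active = activation above a cutoff set at the mean over all compounds plus 3 SD, cut at about 18% in these data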;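 note: higher means more holoenzyme dissociation and a rise in polarization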
HKDC1 inhibitor – blocks human hexokinase HKDC1 activity. Q2TB90. recombinant HKDC1, G6PDH/diaphorase resazurin coupled fluorescence. inhibition, % at 20 µM. 340,000 compounds, 0.16% hits;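 active = inhibition above about 35% when tested at 20 µM, limit read from the data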;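 note: plate controls were DMSO wells with enzyme for no effect and DMSO wells lacking enzyme for full effect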
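test system = in-house recombinant HK5 (HKDC1) enzyme | amount = HKDC1 at 5 µg/mL | control set = DMSO-enzyme wells negative, buffer-substituted wells positive | compound = one dose of 20 µM, 1% DMSO | schedule = reaction time 90 min, room temperature, protected from light | technique = resorufin fluorescence at 613 nm | reagent = glucose with 1 mM ATP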
PfG6PD inh – PfG6PD (Plasmodium falciparum) enzyme inhibition | AID 504690 | inhibition, % at 20 µM | PfGluPho enzyme, NADPH resazurin-diaphorase fluorescence | 350,000 compounds, 0.78% hits;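 active = inhibition reaching at least a set limit at 20 µM in the primary screen, cut at about 59% in these data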;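 note: 0% = DMSO wells with substrate and 100% = DMSO wells lacking glucose-6-phosphate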
ATG4B inhibitor – ATG4B (human) cysteine protease inhibition. 340,000 compounds, 0.51% hits. Q9Y4P1. ATG4B cleavage of LC3-PLA2, NBD-HPC fluorescence, 1 h. inhibition, % at 8.33 µM; in the data active = inhibition above about 40%
Target sequence (Q9Y4P1 whole entry, looked up): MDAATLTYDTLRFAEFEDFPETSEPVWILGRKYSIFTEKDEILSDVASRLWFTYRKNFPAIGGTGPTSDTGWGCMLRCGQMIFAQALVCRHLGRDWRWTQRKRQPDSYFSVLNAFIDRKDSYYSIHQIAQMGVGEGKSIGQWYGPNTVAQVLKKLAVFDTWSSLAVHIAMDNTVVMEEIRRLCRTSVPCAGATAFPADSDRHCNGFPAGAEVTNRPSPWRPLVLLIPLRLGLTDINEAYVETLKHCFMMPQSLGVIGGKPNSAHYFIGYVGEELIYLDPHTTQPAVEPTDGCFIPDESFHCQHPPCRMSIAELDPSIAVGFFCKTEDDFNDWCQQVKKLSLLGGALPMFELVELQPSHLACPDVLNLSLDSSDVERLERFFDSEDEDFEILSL
PKA-R1A act – activators of PKA-R1A complex. PKA-R1A dissociation, Cy5-IP20 fluorescence polarization; scaled: DMSO 0%, 113 µM cGMP 100%. activation, % at 11.4 µM. 340,000 compounds, 0.083% hits;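 active = percent activation above the mean of all tested compounds plus 3 SD, cut at about 19% in these data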;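 note: higher means more PKAc released from R1A so a rise in polarization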
PfGluPho conf – confirmation of Plasmodium falciparum G6PD inhibitors; shares compounds with PfG6PD inh; recombinant PfGluPho, NADPH-diaphorase-resazurin fluorescence; inhibition, % at 20 µM; 2,400 compounds, 34% hits;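 active = inhibition of at least 50% at 20 µM in any single replicate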;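 note: 0% = DMSO with substrate and 100% = DMSO lacking glucose-6-phosphate substrate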
Diaph ctr 10uM – diaphorase inhibition or oxidation at 10 uM NADPH | shares compounds with PfG6PD inh | diaphorase-coupled resazurin reduction, fluorescence, NADPH 10 uM | inhibition, % at 20 µM | 820 compounds, 39% hits;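 active = average inhibition reaching 50% or more with the compound at 20 µM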;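 note: resorufin red fluorescence formed as diaphorase reduces resazurin using NADPH; 0% = DMSO with enzyme and 100% = DMSO without enzyme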
Diaphorase 30uM – counter-screen for P. falciparum G6PD inhibitors: diaphorase inhibitors, oxidizers | AID 504863 | shares compounds with PfG6PD inh | inhibition, % at 20 µM | Diaphorase/resazurin coupled assay, resorufin fluorescence, 30 uM NADPH | 820 compounds, 29% hits;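 active = inhibition averaging 50% or more, tested at 20 µM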;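 note: 0% = DMSO with enzyme and 100% = DMSO wells lacking diaphorase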
The depositor's hits bear a star. Hits are enriched below; roughly 1.6% of the tested compounds scored in any of these assays.

`CCOc1ccc(CN(C)C(=O)CCN2C(=O)c3ccccc3C2=O)cc1OC` gave T cell modulator 205, PKA-R2B activ 0, HKDC1 inhibitor -6, PfG6PD inh 12, ATG4B inhibitor 2 and PKA-R1A act -8.
CN(C(=O)Nc1ccccc1)C1CCCc2ccccc21 (stereo not drawn) was read as T cell modulator 309, PKA-R2B activ 5, HKDC1 inhibitor -4, PfG6PD inh -6, ATG4B inhibitor 4 and PKA-R1A act 4.
Cc1nc(SCC(=O)Nc2ccccc2Cl)oc1C was read as T cell modulator 231, PKA-R2B activ 2, HKDC1 inhibitor -1, PfG6PD inh -11, ATG4B inhibitor 12 and PKA-R1A act -8.
Screening O=C(NCCc1cccnc1)C1CCC(=O)N(Cc2ccc(Cl)cc2)C1 (stereo not drawn) returned PKA-R2B activ 0, HKDC1 inhibitor -6, PfG6PD inh -12, ATG4B inhibitor 14 and PKA-R1A act -10.
`Oc1ccccc1OCc1nc2ccccc2s1` gave T cell modulator 369, PKA-R2B activ -2, HKDC1 inhibitor -7, PfG6PD inh 28, ATG4B inhibitor -3 and PKA-R1A act -14.
`S=c1ncc2[nH]c(=S)[nH]c2[nH]1` gave PKA-R2B activ -8, HKDC1 inhibitor 0, PfG6PD inh 68*, ATG4B inhibitor -4, PKA-R1A act 10, PfGluPho conf 59*, Diaph ctr 10uM -21 and Diaphorase 30uM 2.
For CCOC(=O)N1CCN(C(=O)Nc2ccc3oc(C)nc3c2)CC1 the results were PKA-R2B activ -8, HKDC1 inhibitor -6, PfG6PD inh 62*, ATG4B inhibitor -10, PKA-R1A act 2 and PfGluPho conf -4.
Screening CCCCC(=O)N/N=C/c1ccc(Sc2cccc3cccnc23)o1 returned T cell modulator 176, PKA-R2B activ -9, HKDC1 inhibitor -1, PfG6PD inh 68*, ATG4B inhibitor 4, PKA-R1A act -14 and PfGluPho conf 29.
For Cc1cc(C)nc(SCC(=O)Nc2sc3c(c2C#N)CCC(C)C3)n1 (stereo not drawn) the results were T cell modulator 944, PKA-R2B activ -9, HKDC1 inhibitor 1, PfG6PD inh 3, ATG4B inhibitor -10 and PKA-R1A act -3.
For Cc1ccc2nc(-c3ccc4c(c3)NC(=O)CO4)cn2c1 the results were T cell modulator 202, PKA-R2B activ -7, HKDC1 inhibitor -2, PfG6PD inh 104*, ATG4B inhibitor -1, PKA-R1A act -6 and PfGluPho conf 41.
CCOC(=O)c1ccc2c(c1)n(CC)c(/C=C/N(C)c1ccccc1)[n+]2CC was read as T cell modulator 270, PKA-R2B activ 8, HKDC1 inhibitor 15, PfG6PD inh -4, ATG4B inhibitor 5 and PKA-R1A act -4.
`CCCCCc1ccc(C(=O)CCC(=O)OCC(=O)N(CC)c2c(N)n(Cc3ccccc3)c(=O)[nH]c2=O)cc1` gave PKA-R2B activ -2, HKDC1 inhibitor 2, PfG6PD inh -8, ATG4B inhibitor -6 and PKA-R1A act 5.
For O=S(=O)(c1ccccc1)N1CCN(Cc2cccc(Cl)c2)CC1 the results were T cell modulator 168, PKA-R2B activ -3, HKDC1 inhibitor -3, PfG6PD inh 26, ATG4B inhibitor -2 and PKA-R1A act -13.
